One may read the IC50 as the concentration needed to halve the response being measured. Broadly, the IC90 is the concentration at which the effect reaches the 90% level. Broadly, the CC50 is the concentration at which the toxic effect on the cells reaches its halfway point.

Data set [1] has as its system Human betaherpesvirus 5. In words: Antimicrobial activity against Human cytomegalovirus AD169 infected in 1 uM compound pretreated HELF assessed as inhibition of viral replication measured after 6 days post-infection. It is filed as functional, organism-based. In short, it runs like this:
(§1)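 HELF pretreated with ODN 1 h before infection with HCMV AD169 (MOI 1); ODN kept in medium after 2 h adsorption at 37°C. At 6 days p.i., cells plus supernatants sonicated and titrated by plaque assay on HELF; plaques counted microscopically, expressed as PFU/ml (log10) or % of control. IC50/IC90 by linear regression; duplicate wells, three independent experiments, means ± SD.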

Data set [2] has as its system Human betaherpesvirus 5. Kind of data set: Antimicrobial activity against Human cytomegalovirus AD169 infected in 0.1 uM compound pretreated HELF assessed as inhibition of viral replication measured after 6 days post-infection. It is filed as functional, organism-based. The essentials:
as §1

In data set [3] the test system is Human alphaherpesvirus 1. In words: Antimicrobial activity against Human herpesvirus 1 infected in compound pretreated HELF assessed as inhibition of viral replication at 1 uM. It is filed as functional, organism-based. The essentials: (§2)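 HELF pretreated with ODN (0.1 or 1 μM) 1 h before infection with a clinical HSV-1 isolate at MOI 0.1; ODN kept in medium after 2 h adsorption. Harvest at 48 h p.i., sonication, plaque titration on Vero cells. Means ± SD of three independent experiments.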

In data set [4] the test system is Human betaherpesvirus 5. In words: Antimicrobial activity against 0.1 uM compound pretreated Human cytomegalovirus AD169 infected in HELF assessed as reduction in viral titer at 4 degC. It is filed as functional, organism-based. The essentials: (§3)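 HCMV AD169 (10^4 PFU) incubated with ODN at 0.1 μM at 4 or 37°C for various times; samples then diluted to bring ODN below an antivirally active level; residual infectivity titrated by plaque assay on HELF. Means ± SD of three independent experiments.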

In data set [5] the test system is Human betaherpesvirus 5. In words: Antimicrobial activity against Human cytomegalovirus AD169 infected in HELF assessed as inhibition of viral replication at 1 uM measured after 6 days post-infection. It is filed as functional, organism-based.
In data set [6] the test system is Human betaherpesvirus 5. In words: Antimicrobial activity against Human herpesvirus 5 strain AD169 infected in HELF assessed as pp65 nuclear localization at 0.1 uM after 2 hrs […]. It is filed as functional, organism-based.
Data set [7] relates to Human alphaherpesvirus 1. In words: Antimicrobial activity against Human herpesvirus 1 infected in compound pretreated HELF assessed as inhibition of viral replication at 0.1 uM. It is filed as functional, organism-based. The essentials: as §2
Data set [8] has as its system Human betaherpesvirus 5. Kind of data set: Antimicrobial activity against Human cytomegalovirus AD169 infected in HELF assessed as inhibition of viral replication at 0.1 uM measured after 6 days post-infection. The format is functional, organism-based.
For data set [9], the system named is Human betaherpesvirus 5. Kind of data set: Antimicrobial activity against Human cytomegalovirus AD169 infected in compound pretreated HELF assessed as inhibition of viral replication measured after 6 days post-infection. The format is functional, organism-based. To be noted: Human betaherpesvirus 5, AD169, HELF. The essentials:
as §1

Data set [10] relates to Human betaherpesvirus 5. In words: Antimicrobial activity against 0.1 uM compound pretreated Human cytomegalovirus AD169 infected in HELF assessed as reduction in viral titer 37 degC. It is filed as functional, organism-based. In short, it runs like this: as §3
The nature of data set [11]: Cytotoxicity against HELF assessed as cell viability by MTT assay after 6 days at <=10 uM. The format is cell-based. To be noted: human, 144 h. The essentials: (§4)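 HELF exposed to rising ODN concentrations (up to 10 μM) for 6 days; viable cells measured by MTT. CC50 taken as concentration that cuts viability to 50%.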
On the technique in general: Tetrazolium dyes change colour on reduction, which living cells bring about.

Data set [12] can be described thus: Cytotoxicity against HELF assessed as cell viability after 6 days by MTT assay. The settings on record: human, HELF cells. The format is cell-based. The essentials:
as §4

Data set [13] is described as follows: Antimicrobial activity against Murine cytomegalovirus (strain Smith) infected in compound pretreated mouse NIH 3T3 cells assessed as inhibition of viral replication. The format is functional, cell-based. To be noted: Murid betaherpesvirus 1, NIH3T3. The essentials: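 NIH 3T3 pretreated 1 h with ODN, infected with MCMV Smith (MOI 1); ODN kept after 2 h adsorption at 37°C. Harvest at 6 days p.i., sonication, plaque assay on NIH 3T3; IC50 from plaque reduction. Means ± SD, three experiments.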

Data set [14] relates to unidentified adenovirus. In words: Antimicrobial activity against unidentified adenovirus infected in compound pretreated HELF assessed as inhibition of viral replication. The format is functional, organism-based. The essentials:
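HELF pretreated 1 h with ODN (0.1 or 1 μM), infected with an adenovirus clinical isolate (MOI 1); ODN kept after 2 h adsorption. Harvest at 4 days p.i., sonication, plaque titration on HELF. Means ± SD, three experiments.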

For data set [15], the system named is Vesicular stomatitis Indiana virus. Kind of data set: Antimicrobial activity against Vesicular stomatitis Indiana virus infected in compound pretreated HELF assessed as inhibition of viral replication. The format is functional, organism-based. In short, it runs like this: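 HELFs exposed to ODN (0.1 or 1 μM) for 1 h, then infected with VSV serotype Indiana at MOI 1 (2 h adsorption, 37°C). ODN kept in the medium until 48 h p.i. Cells and supernatants were pooled, sonicated and titrated by plaque assay on HELFs. Data are means ± standard deviations of three independent experiments, duplicate wells.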

Calls of active or inactive are those of the source. The calls are words filed in the database; no cut-off is given here.

Turning to `Cc1cn([C@H]2C[C@H](OP(O)(O)=S)[C@@H](COP(O)(=S)O[C@H]3C[C@H](n4cc(C)c(=O)[nH]c4=O)O[C@@H]3COP(O)(=S)O[C@H]3[C@@H](O)[C@H](n4ccc(N)nc4=O)O[C@@H]3COP(O)(=S)O[C@H]3[C@@H](O)[C@H](n4cnc5c(=O)[nH]c(N)nc54)O[C@@H]3COP(O)(=S)O[C@H]3C[C@H](n4cc(C)c(=O)[nH]c4=O)O[C@@H]3COP(O)(=S)O[C@H]3[C@@H](O)[C@H](n4cnc5c(=O)[nH]c(N)nc54)O[C@@H]3COP(O)(=S)O[C@H]3C[C@H](n4cc(C)c(=O)[nH]c4=O)O[C@@H]3COP(O)(=S)O[C@H]3C[C@H](n4cc(C)c(=O)[nH]c4=O)O[C@@H]3COP(O)(=S)O[C@H]3C[C@H](n4cc(C)c(=O)[nH]c4=O)O[C@@H]3COP(O)(=S)O[C@H]3C[C@H](n4cc(C)c(=O)[nH]c4=O)O[C@@H]3COP(O)(=S)O[C@H]3[C@@H](O)[C@H](n4ccc(N)nc4=O)O[C@@H]3COP(O)(=S)O[C@H]3[C@@H](O)[C@H](n4cnc5c(=O)[nH]c(N)nc54)O[C@@H]3COP(O)(=S)O[C@H]3C[C@H](n4cc(C)c(=O)[nH]c4=O)O[C@@H]3COP(O)(=S)O[C@H]3[C@@H](O)[C@H](n4cnc5c(=O)[nH]c(N)nc54)O[C@@H]3COP(O)(=S)O[C@H]3C[C@H](n4cc(C)c(=O)[nH]c4=O)O[C@@H]3COP(O)(=S)O[C@H]3C[C@H](n4cc(C)c(=O)[nH]c4=O)O[C@@H]3COP(O)(=S)O[C@H]3C[C@H](n4cc(C)c(=O)[nH]c4=O)O[C@@H]3COP(O)(=S)O[C@H]3C[C@H](n4cc(C)c(=O)[nH]c4=O)O[C@@H]3COP(O)(=S)O[C@H]3[C@@H](O)[C@H](n4ccc(N)nc4=O)O[C@@H]3COP(O)(=S)O[C@H]3[C@@H](O)[C@H](n4cnc5c(=O)[nH]c(N)nc54)O[C@@H]3COP(O)(=S)O[C@H]3C[C@H](n4cc(C)c(=O)[nH]c4=O)O[C@@H]3COP(O)(=S)O[C@H]3[C@@H](O)[C@H](n4ccc(N)nc4=O)O[C@@H]3COP(O)(=S)O[C@H]3[C@@H](O)[C@H](n4cnc5c(=O)[nH]c(N)nc54)O[C@@H]3COP(O)(=S)O[C@H]3C[C@H](n4cc(C)c(=O)[nH]c4=O)O[C@@H]3CO)O2)c(=O)[nH]c1=O` (stereo partly specified), the inhibition result in data set [1], in data set [2] and in data set [6] was “Active” in each case. The inhibition result in data set [3], in data set [4], in [5], in [7], in [8] and in data set [10] was “inactive” in each case. For the same molecule, the inhibition result in data set [14] and in data set [15] was “inactive” in each case. Besides, the IC50 in data set [9] came to 30 nM; in data set [13], 20 nM. The IC90 in data set [9] was 220 nM. Besides, the Activity entry in data set [11] was “Non-toxic”. Also, the CC50 at 144 h in [12] is over 10000 nM.
